The source made the active and inactive calls. The calls are words filed in the database; no cut-off is given here.
Tests used:
[1] = tested on: Saccharomyces cerevisiae; test: Toxicity against wild type yeast MDY326 assessed as 2 fold reduction of cell growth; format: organism-based; details: in vivo
In short: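 Wild-type cells (pdr5Δ snq2Δ) grown 18–24 h at 30°C in YPD with serially diluted compound; OD490 read; value is concentration giving 2-fold growth inhibition versus DMSO.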

[2] = tested on: Saccharomyces cerevisiae; test: Growth inhibition of yeast MDY330 carrying temperature sensitive allele of clathrin heavy chain gene assessed as cell growth at 25 uM relative to wild-type; format: functional; set-up: scale not given: the % may be the effect or the level left
[3] = tested on: Saccharomyces cerevisiae; test: Effect on localization of chitin synthase Chs3p in CHS6 deficient yeast MDY335 assessed as induction of chitin bud scars at 25 uM by fluorescence microscopy; format: functional, organism-based
In short: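 chs6Δ cells (pdr5Δ snq2Δ background) grown overnight at 30°C in YPD with 25 μM compound or DMSO; cells mixed 1:1 with 2.5 mM calcofluor white in YPD for 10 min, washed twice, chitin rings scored by fluorescence microscopy.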

[4] = tested on: Saccharomyces cerevisiae; test: Growth inhibition of wild type yeast MDY326 assessed as cell growth at 25 uM; format: functional; set-up: scale not given: the % may be the effect or the level left
In short: (§1)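 Overnight cultures (pdr5Δ snq2Δ background) diluted to OD600 0.0003 in YPD, given serially diluted compound in 30-μl cultures, grown 18–24 h at 30°C humidified; OD490 read after vortexing; growth expressed as fold inhibition relative to the same strain with DMSO.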

[5] = tested on: Saccharomyces cerevisiae; test: Growth inhibition of gga1/2 deficient yeast MDY327 cells assessed as cell growth at 25 uM relative to wild-type; format: functional; set-up: scale not given: the % may be the effect or the level left
[6] = tested on: Saccharomyces cerevisiae; test: Growth inhibition of apl2/4 deficient yeast MDY334 cells assessed as cell growth at 25 uM relative to wild-type; format: functional; set-up: scale not given: the % may be the effect or the level left
[7] = tested on: Saccharomyces cerevisiae; test: Growth inhibition of gga1/2delta containing yeast MDY327; format: functional, organism-based; in short: as §1
[8] = tested on: Saccharomyces cerevisiae; test: Growth inhibition of wild type yeast MDY326 cells upto 300 uM; format: functional, organism-based; in short: as §1
[9] = tested on: Saccharomyces cerevisiae; test: Growth inhibition of AP1 deficient yeast MDY334 cells upto 300 uM; format: functional, organism-based; in short: as §1
[10] = tested on: Saccharomyces cerevisiae; test: Growth inhibition of gga1/2delta containing yeast MDY327 carrying wild type SNQ2 and PDR5 gene; format: functional, organism-based
[11] = tested on: Saccharomyces cerevisiae; test: Inhibition of maturation of alpha-factor2 in gga2delta containing yeast MDY380 at 25 uM; format: functional, organism-based
In short: (§2)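 Cells treated overnight with 25 μM compound or DMSO in YPD to OD600 0.2, washed in SCMG with 50 μM compound, labeled 10 min with [35S]methionine, chased 30 min; α-factor immunoprecipitated from medium, SDS/PAGE and autoradiography.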

[12] = tested on: Saccharomyces cerevisiae; test: Inhibition of maturation of alpha-factor2 in wild type yeast MDY326 at 25 uM; format: functional, organism-based; in short: as §2
[13] = tested on: Saccharomyces cerevisiae; test: Degradation of Ste3p receptor in wild type yeast MDY326 cells by pulse-chase immunoprecipitation; format: functional, organism-based
In short: (§3)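 Cells grown at 30°C to OD600 0.2 in YPD with DMSO or compound, washed twice in SCMG containing 50 μM compound, pulse-labeled 10 min with [35S]methionine (50 μCi per OD600), chased in YPD; samples stopped with NaF/NaN3 (10 mM final) at set chase points; Ste3p immunoprecipitated from lysates, SDS/PAGE and autoradiography.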

[14] = tested on: Saccharomyces cerevisiae; test: Degradation of Ste3p receptor in gga2delta containing yeast MDY380 by pulse-chase immunoprecipitation; format: functional, organism-based; in short: as §3
[15] = tested on: Saccharomyces cerevisiae; test: Degradation of Ste3p receptor in yeast MDY330 carrying temperature sensitive allele of clathrin heavy chain gene by pulse-chase immunoprecipitation; format: functional, organism-based; in short: as §3
[16] = tested on: Saccharomyces cerevisiae; test: Effect on maturation of alkaline phosphatase in wild type yeast SEY6210 at 25 uM by pulse-chase immunoprecipitation; format: functional, organism-based
In short: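 SEY6210 grown overnight with 25 μM compound or DMSO, pulse-labeled 5 min with [35S]methionine, chase started by adding yeast extract/cysteine/methionine; ALP immunoprecipitated from lysates at chase points; precursor and mature forms resolved by SDS/PAGE and autoradiography; apl6Δ strain run in parallel.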

[17] = tested on: Saccharomyces cerevisiae; test: Effect on maturation of carboxyl peptidase S in wild type yeast MDY326 assessed as delay in maturation at 25 uM by pulse-chase immunoprecipitation; format: functional
In short: (§4)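 Cells grown overnight in YPD with 25 μM compound or DMSO, labeled 10 min with [35S]methionine, chase started by adding yeast extract/cysteine/methionine; CPS immunoprecipitated at chase points; precursor versus mature forms compared by SDS/PAGE and autoradiography.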

[18] = tested on: Saccharomyces cerevisiae; test: Prevention of maturation of carboxyl peptidase S in gga1/2 deficient yeast MDY327 assessed as delay in maturation at 25 uM by pulse-chase immunoprecipitation; format: functional, organism-based; in short: as §4
[19] = tested on: Saccharomyces cerevisiae; test: Toxicity against wild type yeast MDY326 assessed as 2 fold reduction of cell growth at 14 uM; format: organism-based; details: in vivo
In short: (§5)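 Wild-type strain MDY326 (pdr5Δ snq2Δ) diluted to OD600 0.0003 in YPD, compound serially diluted into 30 μl cultures, grown 18–24 h at 30°C humidified; OD490 read after vortexing, normalized to untreated/DMSO wells; value is the concentration producing 2-fold growth inhibition.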

[20] = tested on: Saccharomyces cerevisiae; test: Effect on maturation of alpha-factor2 in gga2delta containing yeast MDY380; format: functional, organism-based
In short: (§6)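 Yeast grown at 30°C to OD600 0.2 in YPD with compound (25 μM) or DMSO, washed twice in SCMG containing 50 μM compound, pulse-labeled 10 min with [35S]methionine (50 μCi per OD600), chased 30 min in YPD, stopped with NaF/NaN3 (10 mM final); secreted α-factor immunoprecipitated from medium, resolved by SDS/PAGE and autoradiography; DMSO-treated and wild-type (MDY326) cells as reference.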

[21] = tested on: Saccharomyces cerevisiae; test: Effect on maturation of alpha-factor2 in yeast MDY330 carrying temperature sensitive allele of clathrin heavy chain gene; format: functional, organism-based; in short: as §6
[22] = tested on: Saccharomyces cerevisiae; test: Toxicity against wild type yeast MDY326 assessed as 2 fold reduction of cell growth at 150 uM; format: organism-based; details: in vivo; in short: as §5
[23] = tested on: Saccharomyces cerevisiae; test: Toxicity against wild type yeast MDY326 assessed as 2 fold reduction of cell growth at 130 uM; format: organism-based; details: in vivo
[24] = tested on: Saccharomyces cerevisiae; test: Toxicity against wild type yeast MDY326 assessed as 2 fold reduction of cell growth at 95 uM; format: organism-based; details: in vivo; in short: as §5

| SMILES | Activity [2] | Activity [3] | Activity [4] | Activity [5] | Activity [6] | other results |
| --- | --- | --- | --- | --- | --- | --- |
| CC(=O)c1ccc(N2CCN(CC3CC3)CC2)cc1 |  |  |  |  |  | Activity [1]: Non-toxic |
| CC(=O)c1ccc(N2CCN(Cc3ccc(Cl)cc3)CC2)cc1 |  |  |  |  |  | Activity [1]: Non-toxic |
| O=C(Nc1ccccc1)c1ccccc1/N=C/c1cc(Br)ccc1O | 70% | inactive | 70% | 50% | 50% |  |
| COC(=O)c1ccccc1/N=C/c1c(O)c(Br)cc2oc3c(c12)CCCC3 | <50% | inactive | 70% | <50% | 50% |  |
| C/C=C(\C)CN1CCN(c2ccc(C(C)=O)cc2)CC1 | 50% | Active | 70% | <50% | 70% | EC50 [7]: 4 µM; Activity [8]: inactive; Activity [9]: inactive; Activity [10]: Active; Activity [11]: Active; Activity [12]: inactive; Activity [13]: inactive; Activity [14]: inactive; Activity [15]: inactive; Activity [16]: inactive; Activity [17]: <2; Activity [1]: Non-toxic; Activity [18]: Active |
| CCn1c2ccccc2c2cc(CNC3CCCC3)ccc21 | 70% | inactive | 70% | <50% | 70% |  |
| Cc1cc(S)n(-c2ccccc2)n1 | 50% | inactive | 70% | <50% | 50% |  |
| C/C=C(\C)CN1CCN(c2ccc(C(=O)O)cc2)CC1 |  |  |  |  |  | Activity [1]: Non-toxic |
| CC1(C(=O)NC(=S)NNC(=O)c2cccnc2)CCCCC1 | 70% | inactive | 70% | <50% | 70% |  |
| O=C1NC(=O)/C(=C\c2cccc(Cl)c2Cl)S1 | 70% | inactive | 70% | 50% | 70% |  |
| CC(=O)c1ccc(N2CCN(Cc3cccc(Cl)c3Cl)CC2)cc1 |  |  |  |  |  | Activity [19]: Toxic |
| O=C1/C(=C\c2ccc(-c3cccc(Cl)c3)o2)SC(=S)N1CCS(=O)(=O)O |  |  |  |  |  | Activity [20]: inactive; Activity [21]: inactive |
| COC(=O)Oc1c(Br)c(C)c2oc(=O)sc2c1Br | 70% | inactive | 70% | <50% | 70% |  |
| Cl.N=c1n(Cc2ccccc2)c2ccccc2n1CC(O)COc1ccccc1 (stereo not drawn) | 50% | inactive | 70% | <50% | 50% |  |
| COc1ccc(CNC2C3CC4CC(C3)CC2C4)c2ccccc12 (stereo not drawn) | 70% | inactive | 70% | <50% | 70% |  |
| CC(=O)c1ccc(N2CCN(Cc3cccc(F)c3F)CC2)cc1 |  |  |  |  |  | Activity [22]: Toxic |
| CC(=O)c1ccc(N2CCN(CC3CCCC3)CC2)cc1 |  |  |  |  |  | Activity [23]: Toxic |

| SMILES | Activity [2] | Activity [3] | Activity [4] | Activity [5] | Activity [6] | other results |
| --- | --- | --- | --- | --- | --- | --- |
| CC(=O)c1ccc(N2CCN(Cc3cccs3)CC2)cc1 |  |  |  |  |  | Activity [1]: Non-toxic |
| C/C=C(\C)CN1CCN(c2ccc(C(=O)OCC)cc2)CC1 |  |  |  |  |  | Activity [1]: Non-toxic |
| CC(=O)c1ccc(N2CCN(Cc3ccccc3C(F)(F)F)CC2)cc1 |  |  |  |  |  | Activity [1]: Non-toxic |
| COc1ccc(CN2CCN(Cc3cc(Br)ccc3O)CC2)cc1 |  |  |  |  |  | Activity [20]: inactive; Activity [21]: inactive |
| O=C1/C(=C/c2ccc(O)cc2)SC(=S)N1C1CCCCC1 | <50% | inactive | 70% | <50% | 50% |  |
| CCN1CCN(c2ccc(C(C)=O)cc2F)CC1 |  |  |  |  |  | Activity [1]: Non-toxic |
| CC(=O)c1ccc(N2CCN(Cc3ccsc3)CC2)cc1 |  |  |  |  |  | Activity [1]: Non-toxic |
| CC(=O)c1ccc(N2CCN(Cc3ccco3)CC2)cc1 | 50% | Active | 70% | 50% | 70% | Activity [8]: inactive; Activity [9]: inactive; Activity [11]: Active; Activity [12]: inactive |
| O=C(N/N=C/c1c[nH]c2ccccc12)c1cc(-c2ccc(Cl)cc2)n[nH]1 | 70% | inactive | 70% | <50% | 70% |  |
| CC(=O)c1ccc(N2CCN(Cc3cc(F)ccc3F)CC2)cc1 | 50% | Active | 70% | <50% | 70% | Activity [11]: Active; Activity [12]: inactive |
| c1ccc(CN2CCC(NCC(c3ccccc3)c3ccccc3)CC2)cc1 | 70% | inactive | 70% | <50% | 70% |  |
| Cc1cc(O)c(C(C)C)cc1NS(=O)(=O)c1ccc(Cl)cc1 | 70% | inactive | 70% | 50% | 70% |  |
| CC(=O)c1ccc(N2CCN(Cc3cccc(F)c3)CC2)cc1 |  |  |  |  |  | Activity [24]: Toxic |
| CC(=O)c1ccc(N2CCN(CC3=CCCCC3)CC2)cc1 |  |  |  |  |  | Activity [22]: Toxic |
| CC(C)Cc1ccc(C(C)C(=O)N/N=C/c2ccc(N(C)C)cc2)cc1 (stereo not drawn) | 70% | inactive | 70% | <50% | 70% |  |
| CC(=O)c1ccc(N2CCN(Cc3ccccc3)CC2)cc1 |  |  |  |  |  | Activity [1]: Non-toxic |
| CC(=O)c1ccc(N2CCN(Cc3ccccc3F)CC2)cc1 |  |  |  |  |  | Activity [22]: Toxic |
